Calls of active or inactive are those of the source.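 How the source made its calls, unless noted: active means fluorescence slope higher than the sample average by over 3 SD (cut at about -0.22 in these data, passing the limit was not always enough); inactive means the rest.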
How the values were obtained:
[1] = inhibitors of TNFa-induced NFkB p65 translocation, primary screen, imaging, HUVEC, MLSMR starter and 10KST1 sets (AID 438;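 active means inhibition above 20% together with a positive visual image hit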;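 further: compound added about 3h40 before a 20 min TNFalpha stimulation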;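 on inhibition: signal is the nuclear over cytoplasmic p65 intensity ratio per well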); conditions: HUVEC TNFa-induced p65 nuclear translocation; cell count: measured here: nuclei count (cytotoxicity indicator), at 2.08 µM; inhibition: at 2 µM, stronger effect = higher value, 0% TNFa-plus-vehicle, 100% no-TNFa wells
[2] = reduction of polyQ htt aggregates in cells – imaging, exon1htt(103Q)mCFP cells, high-content imaging, primary screen (AID 483;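 active means visual image review flags a hit and inhibition of aggregation exceeds 20%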;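 further: compound exposure lasted 3 days before fixation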;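 on nuclei count: percent of the per-plate median nuclei count of sample wells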); conditions: exon1htt(103Q)mCFP cell line, aggregate imaging, at 2 µM; inhibition of aggregation: stronger effect = higher value; nuclei count: measured here: cell count, toxicity
[3] = endothelial E-selectin expression blockers – imaging, HUVEC, immunofluorescence, MLSMR starter and 10KST1 sets, primary screen (AID 487;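 active means visually confirmed hit in the image check and inhibition above 20%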;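 on inhibition: signal is fraction of cell area covered by stained E-selectin grains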;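 on nuclei count: 100% = median nuclei count of all wells on the same plate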); conditions: HUVEC TNFalpha-induced E-selectin immunofluorescence imaging, at 2 µM; inhibition: stronger effect = higher value; nuclei count: measured here: cell number, toxicity
[4] = molecular target: Voltage-gated potassium channel subunit beta-2 (Rattus norvegicus) (UniProt P62483); experiment: inhibitors of rat Kvbeta2 reductase activity – biochemical, NADPH fluorescence, primary screen (AID 622); conditions: recombinant KvBeta, 4-cyanobenzaldehyde reduction, at 10 µM, stronger effect = higher value;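 further: slope of raw intensity against log time taken from 70 to 1610 s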
[5] = molecular target: Voltage-gated potassium channel subunit beta-2 (Rattus norvegicus) (UniProt P62483); experiment: enhancers of rat Kvbeta2 NADPH turnover – biochemical, NADPH fluorescence, primary screen (AID 623;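 active means NADPH fluorescence slope more negative than the mean of all samples by about 3 SD, 99.7% confidence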;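 further: fluorescence intensity change per second fitted from 20 to 320 s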); conditions: Recombinant KvBeta, NADPH fluorescence decrease slope, 10 min; at 10 µM; stronger effect = lower value
[6] = molecular target: Muscarinic acetylcholine receptor M4 (Homo sapiens) (UniProt P08173); experiment: M4-linked GIRK flux change, two-sided – cell-based, HEK293 M4/GIRK, thallium flux, BTC-AM, M4 allosteric agonist project, primary screen (AID 625;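 active means fluorescence slope after compound addition differing from the mean of all tested samples at 99.7% confidence, mostly higher but some lower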;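 further: thallium influx through GIRK channels coupled to M4 in HEK293 cells with BTC-AM dye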); conditions: at 10 µM, actives lie on both sides
How it was run: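 assay system = HEK293 cells with M4 receptor and GIRK channels | medium = pH 7.3 thallium assay buffer | doses = 10 µM final, single point | timing = cells overnight at 37 °C, BTC-AM loading 1 h, reads 2 min total | signal = BTC-AM fluorescence, 1 Hz kinetic reads | read-out = post-addition slope, 15–24 s, of baseline-normalized fluorescence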

[7] = blockers of RIG-like receptor reporter activation – cell-based, Sendai virus stimulus, luciferase, 10K MLSCN set, TLR/RLR signaling modifier project, primary screen (AID 602276;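 active means inhibition at or above 50% at 10 µM; inactive means inhibition below 50%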;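 further: firefly luciferase from ISG56 promoter only with Renilla not read in this screen; 0% = Sendai virus plus DMSO and 100% = medium plus DMSO without virus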); conditions: HEK293 RL24 IRF3 luciferase reporter, at 10 µM, stronger effect = higher value
[8] = TLR3 IRF3 reporter activation blockers – cell-based, poly I:C stimulus, luciferase, 10K MLSCN set, primary screen (AID 602277;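 active means inhibition of the reporter signal at or above 50%; inactive means inhibition below 50%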); conditions: HEK293-TLR3 RL24 IRF3 luciferase reporter, at 10 µM, stronger effect = higher value

Voltage-gated potassium channel subunit beta-2 (Rattus norvegicus), sequence (P62483 whole entry, looked up): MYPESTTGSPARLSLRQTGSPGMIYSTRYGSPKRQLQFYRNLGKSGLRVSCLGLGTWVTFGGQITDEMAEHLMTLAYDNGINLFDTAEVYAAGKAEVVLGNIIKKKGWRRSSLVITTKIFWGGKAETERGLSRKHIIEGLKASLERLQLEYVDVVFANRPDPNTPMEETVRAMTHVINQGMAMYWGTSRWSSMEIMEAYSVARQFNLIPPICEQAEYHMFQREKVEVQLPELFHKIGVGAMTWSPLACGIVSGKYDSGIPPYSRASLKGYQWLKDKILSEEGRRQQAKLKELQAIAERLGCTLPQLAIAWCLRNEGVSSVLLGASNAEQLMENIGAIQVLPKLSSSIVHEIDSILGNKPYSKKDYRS
Muscarinic acetylcholine receptor M4 (Homo sapiens), sequence (P08173 whole entry, looked up): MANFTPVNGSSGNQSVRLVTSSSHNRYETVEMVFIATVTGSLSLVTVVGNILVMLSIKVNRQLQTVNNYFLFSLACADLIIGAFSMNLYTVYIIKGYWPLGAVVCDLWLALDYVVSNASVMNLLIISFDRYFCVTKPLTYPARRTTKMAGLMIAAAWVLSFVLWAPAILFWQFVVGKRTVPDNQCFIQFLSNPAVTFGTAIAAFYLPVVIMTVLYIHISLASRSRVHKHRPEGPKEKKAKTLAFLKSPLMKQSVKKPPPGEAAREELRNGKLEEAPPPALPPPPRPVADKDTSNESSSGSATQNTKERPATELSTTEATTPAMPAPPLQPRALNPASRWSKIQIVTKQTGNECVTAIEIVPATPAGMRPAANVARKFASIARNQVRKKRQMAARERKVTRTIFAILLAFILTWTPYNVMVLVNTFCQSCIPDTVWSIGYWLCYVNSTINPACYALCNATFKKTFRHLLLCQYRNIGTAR

Row | Compound | cell count [1] | inhibition [1] | inhibition of aggregation [2] | nuclei count [2] [%] | inhibition [3] | nuclei count [3] [%] | fluorescence slope [4] | NADPH fluorescence slope [5] | fluorescence slope [6] | inhibition [7] | inhibition [8]
1 | C=CCn1c(SCc2cc(=O)n3ccsc3n2)nnc1C1CCCCC1 | 439 | 3.8% (inactive) | -27.5% (inactive) | 104 | 3.6% (inactive) | 116 | -0.561 (inactive) | -1.8e-05 (inactive) | 0.00775 (inactive) | 9.44% (inactive) | 21.1% (inactive)
2 | O=C(CCSc1nnc(-c2ccncc2)o1)Nc1ccccc1 | 680 | -3.9% (inactive) | 1% (inactive) | 107 | -26.7% (inactive) | 114 | -0.512 (inactive) | -6.6e-05 (inactive) | 0.0061 (inactive) | 1.76% (inactive) | 12.2% (inactive)
3 | CCOCCCNS(=O)(=O)c1ccc2c(c1)oc(=O)n2CC(=O)OCC | 454 | -6.6% (inactive) | 24.3% (inactive) | 119 | -7.8% (inactive) | 82.5 | -0.444 (inactive) | 3.2e-05 (inactive) | 0.00606 (inactive) | 12.8% (inactive) | 23.6% (inactive)
4 | O=c1[nH]c2ccccc2nc1NCCN1CCOCC1 | 404 | -26.6% (inactive) | -31.4% (inactive) | 98.9 | -80.4% (inactive) | 134 | -0.553 (inactive) | -6.2e-05 (inactive) | 0.00364 (inactive) | 8.81% (inactive) | 1.66% (inactive)
5 | CC(c1ccco1)N(C(=O)c1ccc(S(=O)(=O)N2CCCCC2)cc1)c1ccccn1 (stereo not drawn) | 265 | 18.1% (inactive) | 13.8% (inactive) | 109 | -32.7% (inactive) | 105 | -0.506 (inactive) | -0.000211 (active) | 0.0101 (inactive) | 6.94% (inactive) | 8.51% (inactive)
6 | Cc1cccc2cc(CN(Cc3nnnn3Cc3ccco3)C3CCCC3)c3nnnn3c12 | 719 | -2.8% (inactive) | 4.4% (inactive) | 113 | -14% (inactive) | 116 | -0.451 (inactive) | 3.4e-05 (inactive) | 0.00551 (inactive) | 9.99% (inactive) | 13% (inactive)
7 | CCOC(=O)c1cccc(NC(=O)CCn2nnc3ccccc32)c1 | 341 | 1.2% (inactive) | 4.8% (inactive) | 112 | -4.7% (inactive) | 118 | -0.457 (inactive) | -2.8e-05 (inactive) | 0.00454 (inactive) | 18.4% (inactive) | 8.84% (inactive)
8 | Cc1ccc(Cn2c(C(=O)NCCCN3CCOCC3)cc3sccc32)cc1 | 765 | -5.9% (inactive) | -85.9% (inactive) | 111 | -218% (inactive) | 118 | -0.486 (inactive) | 1.1e-05 (inactive) | 0.00431 (inactive) | 14.1% (inactive) | 31.6% (inactive)
9 | O=C(Nc1nc(-c2ccccc2)cs1)C1CCCCN1S(=O)(=O)c1ccccc1 (stereo not drawn) | 509 | 6.9% (inactive) | -0.8% (inactive) | 101 | -18.7% (inactive) | 96.2 | -0.659 (inactive) | 1.4e-05 (inactive) | 0.00633 (inactive) | -0.318% (inactive) | 1.39% (inactive)
10 | COc1ccccc1N1CCN(C(=O)CCNS(=O)(=O)c2ccc3c(c2)CCC(=O)N3)CC1 | 556 | -18.8% (inactive) | -1.4% (inactive) | 123 | -31.1% (inactive) | 102 | -0.39 (inactive) | -1.7e-05 (inactive) | 0.00579 (inactive) | 5.92% (inactive) | 13.8% (inactive)
11 | CCOC(=O)C1CCCN(C(=O)c2cc(=O)c3ccccc3o2)C1 (stereo not drawn) | 376 | -18.9% (inactive) | -28.1% (inactive) | 114 | -38.4% (inactive) | 98.7 | -0.426 (inactive) | 2.6e-05 (inactive) | 0.00575 (inactive) | 14.5% (inactive) | 19.9% (inactive)
12 | O=S(=O)(c1ccc(OCC(O)CN2CCC(Cc3ccccc3)CC2)cc1)N1CCOCC1 (stereo not drawn) | 730 | 4.8% (inactive) | -9.9% (inactive) | 120 | -22.7% (inactive) | 116 | -0.46 (inactive) | -4e-06 (inactive) | 0.00575 (inactive) | -3.87% (inactive) | 3.35% (inactive)
13 | COC(=O)c1cccc(NC(=O)C2COc3ccccc3O2)c1C (stereo not drawn) | 349 | -3.3% (inactive) | 13.6% (inactive) | 102 | -10.1% (inactive) | 96.5 | -0.508 (inactive) | -1.7e-05 (inactive) | 0.0049 (inactive) | -2.98% (inactive) | -15.7% (inactive)
14 | CCOC(=O)c1cnc(-n2nc(C)cc2C)nc1Nc1ccc(N(C)C)cc1 | 603 | -15.5% (inactive) | 30.6% (inactive) | 84 | -51.8% (inactive) | 88.2 | -0.574 (inactive) | -4.7e-05 (inactive) | 0.00563 (inactive) | 4.06% (inactive) | 4.11% (inactive)
15 | CC(=O)NCCn1ccc2ccccc21 | 272 | 14.1% (inactive) | 17.6% (inactive) | 93 | -55.1% (inactive) | 99.6 | -0.518 (inactive) | 0.000103 (inactive) | 0.00841 (inactive) | 16.6% (inactive) | 20.7% (inactive)
16 | CCCOc1ccc(/C(O)=C2/C(=O)C(=O)N(CCCOC)C2c2ccncc2)cc1 (stereo not drawn) | 593 | 5.8% (inactive) | 4% (inactive) | 97.6 | 1.9% (inactive) | 108 | -0.29 (inactive) | -6.1e-05 (inactive) | 0.00606 (inactive) | 13.1% (inactive) | 2.66% (inactive)
17 | COc1ccc(N2CCC(CNS(=O)(=O)c3cccc(C(F)(F)F)c3)C2)cc1 (stereo not drawn) | 385 | 5.3% (inactive) | 30.1% (active) | 92.1 | -33.3% (inactive) | 132 | -0.494 (inactive) | -0.000248 (inactive) | 0.00389 (inactive) | 7.7% (inactive) | 2.96% (inactive)
18 | CCCc1cn(S(=O)(=O)c2ccc(OC)cc2OC)nc1N | 364 | -8.7% (inactive) | 7.3% (inactive) | 100 | -38.9% (inactive) | 119 | -0.537 (inactive) | -3.9e-05 (inactive) | 0.00411 (inactive) | -0.283% (inactive) | 5.1% (inactive)
19 | Cc1ccc(/C(O)=C2\C(=O)C(=O)N(CCCN(C)C)C2c2ccccn2)cc1 (stereo not drawn) | 536 | 0.9% (inactive) | -3.7% (inactive) | 98.9 | -53.4% (inactive) | 132 | -0.514 (inactive) | -0.000162 (inactive) | 0.00375 (inactive) | 16.3% (inactive) | 8.71% (inactive)
20 | COc1cc(CC(=O)NCc2ccc3c(c2)OCO3)cc(OC)c1OC | 698 | -7.8% (inactive) | -5.2% (inactive) | 142 | -43.8% (inactive) | 124 | -0.519 (inactive) | -0.000135 (inactive) | 0.00565 (inactive) | 6.85% (inactive) | 10.7% (inactive)
21 | Cc1cccc(C)c1NC(=O)CC(NCc1ccco1)C(=O)O (stereo not drawn) | 623 | -8.3% (inactive) | -5.4% (inactive) | 71.3 | 26.5% (inactive) | 105 | -0.364 (inactive) | -6.5e-05 (inactive) | 0.00596 (inactive) | 10.4% (inactive) | 23.1% (inactive)
22 | CCCC1CCC(C(=O)Nn2c(C)nc3ccccc3c2=O)CC1 (stereo not drawn) | 340 | 0% (inactive) | -13.5% (inactive) | 73.2 | 11.4% (inactive) | 79 | -0.472 (inactive) | -2.4e-05 (inactive) | 0.00445 (inactive) | 15.6% (inactive) | 18.5% (inactive)
23 | CC(C)(C)OC(=O)N1CCN(c2ccc(NC(=O)c3cc4ccccc4oc3=O)cc2)CC1 | 409 | 4.4% (inactive) | -4.1% (inactive) | 110 | -52.6% (inactive) | 107 | -0.582 (inactive) | -4.9e-05 (inactive) | 0.0076 (inactive) | 16.2% (inactive) | -11.3% (inactive)
24 | O=C(Nc1ccccc1)N(Cc1cccnc1)Cc1ccco1 | 335 | -0.7% (inactive) | 5.9% (inactive) | 97.2 | -36.9% (inactive) | 103 | -0.463 (inactive) | -3.6e-05 (inactive) | 0.00427 (inactive) | 18.2% (inactive) | 14.3% (inactive)
25 | CCS(=O)(=O)N1CCC(C(=O)N2CCOCC2)CC1 | 647 | -7.3% (inactive) | -7% (inactive) | 95.7 | 27.5% (inactive) | 94.4 | -0.574 (inactive) | -2.5e-05 (inactive) | 0.00531 (inactive) | 12.1% (inactive) | 15.7% (inactive)
26 | COc1ccc(OC)c(Nc2cc(-c3ccccc3)nc(N)n2)c1 | 423 | 9.2% (inactive) | -34.6% (inactive) | 0.5 | -25.1% (inactive) | 115 | -0.548 (inactive) | 4.9e-06 (inactive) | 0.00508 (inactive) | 46.6% (inactive) | 86.6% (active)
27 | CC(C)[C@H](NC(=O)[C@@H]1CSCN1C(=O)OC(C)(C)C)C(=O)NCC1CCC(C(=O)O)CC1 (stereo partly drawn) | 341 | 8.6% (inactive) | 11.9% (inactive) | 92.5 | 17.3% (inactive) | 84.4 | -0.579 (inactive) | 1.8e-05 (inactive) | 0.00513 (inactive) | 25.1% (inactive) | 22.7% (inactive)
28 | CCN(C(=O)c1cc2cc3ccc(C)cc3nc2o1)c1ccc(OC)cc1 | 225 | -1.3% (inactive) | 0.1% (inactive) | 107 | -11% (inactive) | 106 | -0.431 (inactive) | -1.6e-05 (inactive) | 0.00704 (inactive) | -25.1% (inactive) | -79.8% (inactive)

Reference: PubChem BioAssay
